The assay deals with T1, C-C chemokine receptor type 4 (Homo sapiens, UniProt P51679).
T1 sequence (P51679 whole entry): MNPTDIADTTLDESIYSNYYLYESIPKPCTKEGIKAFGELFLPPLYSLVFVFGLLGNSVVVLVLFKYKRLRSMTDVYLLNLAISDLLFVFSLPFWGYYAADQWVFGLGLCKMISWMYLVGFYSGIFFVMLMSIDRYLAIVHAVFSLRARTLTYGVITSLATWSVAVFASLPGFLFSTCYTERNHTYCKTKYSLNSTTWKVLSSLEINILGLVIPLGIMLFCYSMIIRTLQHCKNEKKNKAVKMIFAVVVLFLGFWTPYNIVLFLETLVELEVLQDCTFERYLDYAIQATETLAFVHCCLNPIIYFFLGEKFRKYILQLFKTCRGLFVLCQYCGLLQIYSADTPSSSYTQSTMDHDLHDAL
Description: Inverse agonist activity at CCR4 in human HTLA cells assessed as depression of basal activity incubated for 20 mins by beta arrestin-recruitment mediated luciferase reporter gene assay in absence of CCL22. The procedure, abridged: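 Transfected HTLA β-arrestin2-TEV/tTA-luciferase cells expressing CCR4, in serum-free DMEM, treated with compound dilutions in HBSS/20 mM HEPES pH 7.4 without CCL22 agonist; luciferase luminescence read on day 4; basal signal depression plotted as concentration-response curves.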
(In general: A reporter such as luciferase makes a cellular process visible.)

IC50 data for one molecule are collected here from BindingDB's records for doi:10.1021/jm301749y (University of North Carolina at Chapel Hill, 2013).

One may read the IC50 as the midpoint of a concentration-inhibition curve. As to `CCC(C)n1ncn(-c2ccc(N3CCN(c4ccc(OC[C@H]5CO[C@](Cn6cncn6)(c6ccc(Cl)cc6Cl)O5)cc4)CC3)cc2)c1=O` (stereo partly specified) [Oriconazole], the IC50 came out at 200 nM.
